Reference: article PMC7941214 (Journal of medicinal chemistry, 2019)
“And” between values parts separate entries of the source, which are not always exact repeats. Identical values can stand only once.

Experiments:
A. baumannii NCTC 13420 = test: Broth microdilution MIC/MBC, A. baumannii; format: cell-based, Acinetobacter baumannii; conditions: for MIC A. baumannii NCTC 13420: value before the parentheses, two values = two repeats; for MBC A. baumannii NCTC 13420: value in parentheses
P. aeruginosa NCTC 13437 = test: Broth microdilution MIC/MBC, P. aeruginosa; format: cell-based, Pseudomonas aeruginosa; conditions: for MIC P. aeruginosa NCTC 13437: value before the parentheses, two values = two repeats; for MBC P. aeruginosa NCTC 13437: value in parentheses
Procedure, shortened: (§1)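 CLSI broth microdilution in cation-adjusted Mueller–Hinton broth. Log-phase cultures were diluted to 7.5 × 10^5 CFU/mL, then mixed 1:1 with 2-fold serial dilutions of gold complexes from DMSO or water stocks, in triplicate, and held 37 °C, 18 h, static. MIC: lowest concentration giving >90% inhibition by OD600 against medium-only and bacteria-only wells. […] E. coli ATCC 25922 quality control was checked each run with ciprofloxacin and […].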

E. cloacae NCTC 13405 = test: Broth microdilution MIC/MBC, E. cloacae; format: cell-based, Enterobacter cloacae; conditions: for MIC E. cloacae NCTC 13405: value before the parentheses, two values = two repeats; for MBC E. cloacae NCTC 13405: value in parentheses; for fold enhancement of activity over auranofin, E. cloacae: vs auranofin
Procedure, shortened: as §1

[1] = system: K. pneumoniae ATCC 700603; test: Broth microdilution MIC/MBC, K. pneumoniae; format: cell-based, Klebsiella pneumoniae; conditions: for MIC K. pneumoniae ATCC 700603: value before the parentheses, two values = two repeats; for MBC K. pneumoniae ATCC 700603: value in parentheses; for fold enhancement of activity over auranofin, K. pneumoniae: vs auranofin
Procedure, shortened: as §1

S. aureus JE2 (USA300) = test: Broth microdilution MIC/MBC, S. aureus; format: cell-based, Staphylococcus aureus; conditions: for MBC S. aureus JE2 (USA300): value in parentheses; for fold enhancement of activity over auranofin, S. aureus: vs auranofin; for MIC S. aureus JE2 (USA300): value before the parentheses, two values = two repeats
Procedure, shortened: as §1

E. faecium ATCC 700221 = test: Broth microdilution MIC/MBC, E. faecium; format: cell-based, Enterococcus faecium; conditions: for MIC E. faecium ATCC 700221: value before the parentheses, two values = two repeats; for MBC E. faecium ATCC 700221: value in parentheses
Procedure, shortened: as §1

E. coli ATCC 25922 = test: Broth microdilution MIC/MBC, E. coli; format: cell-based, Escherichia coli; conditions: for MIC E. coli ATCC 25922: value before the parentheses, two values = two repeats; for MBC E. coli ATCC 25922: value in parentheses
Procedure, shortened: as §1

Gram-negative strains = test: Broth microdilution, Gram-negative strains taken together; format: cell-based
Log P determination = conditions: n-octanol/water, Au by FAAS
rat = conditions: cited from earlier work
A549 cells = test: Cytotoxicity assay; format: cell-based, human; conditions: for IC50: read-out: IC50 against A549 cells, means ± SEM from two independent experiments

| SMILES | MIC A. baumannii NCTC 13420 (A. baumannii NCTC 13420) | MIC P. aeruginosa NCTC 13437 (P. aeruginosa NCTC 13437) | MIC E. cloacae NCTC 13405 (E. cloacae NCTC 13405) | MIC K. pneumoniae ATCC 700603 [1] | MBC S. aureus JE2 (USA300) (S. aureus JE2 (USA300)) | MIC E. faecium ATCC 700221 (E. faecium ATCC 700221) | MBC E. faecium ATCC 700221 (E. faecium ATCC 700221) | MIC E. coli ATCC 25922 (E. coli ATCC 25922) | log P (Log P determination) | MBC A. baumannii NCTC 13420 (A. baumannii NCTC 13420) | MBC P. aeruginosa NCTC 13437 (P. aeruginosa NCTC 13437) | MBC E. cloacae NCTC 13405 (E. cloacae NCTC 13405) | MBC K. pneumoniae ATCC 700603 [1] | MBC E. coli ATCC 25922 (E. coli ATCC 25922) | MIC S. aureus JE2 (USA300) (S. aureus JE2 (USA300)) | also measured |
| --- | --- | --- | --- | --- | --- | --- | --- | --- | --- | --- | --- | --- | --- | --- | --- | --- |
| CC[P+](CC)(CC)[Au-][S]c1ccc([N+](=O)[O-])cc1 [Compound 19, (4-Nitrobenzenethiolato)(triethylphosphine) Gold(I)] | >546 µM | >546 µM | >546 µM | >546 µM | 0.02 µM | 0.06 µM and 0.1 µM | 0.5 µM | >546 µM | >3.28 | – | – | – | – | – | – | MIC S. aureus (S. aureus JE2 (USA300)): in the nanomolar range; fold enhancement of activity over auranofin, S. aureus (S. aureus JE2 (USA300)): up to 10; activity toward Gram-negative strains (in words) (Gram-negative strains): completely inactive |
| CCP(CC)CC.[Au+].[Cl-] [Compound 25, (Triethylphosphine)gold Chloride] | – | 92 µM | 23 µM | 46 µM | 0.2 µM | – | 0.7 µM | 23 µM | 1.74 | 23 µM | 183 µM | 23 µM | 46 µM | 23 µM | – | rat acute oral LD50 (rat): 79.0 mg/kg |
| C[PH](C)(C)[Au][S]CCO [Compound 40, (2-Mercaptoethanolato)(trimethylphosphine) Gold(I)] | 5.7 µM and 6 µM and 3 µM | – | 2.9 µM and 3 µM | 11 µM | 0.7 µM | 0.3 µM | 0.3 µM | – | −0.15 | 23 µM | 91 µM | 3 µM | 23 µM | 11 µM | 0.3 µM | fold enhancement of activity over auranofin, E. cloacae (E. cloacae NCTC 13405): 65; MIC K. pneumoniae [1]: 11 μ/mL; fold enhancement of activity over auranofin, K. pneumoniae [1]: 34; IC50 (A549 cells): 35.1 ± 8.9 µM |
| CC[PH](CC)(CC)[Au][S]c1ccc(C(F)(F)F)cc1 [Compound 20, (4-(Trifluoromethyl)benzenethiolato)(triethylphosphine) Gold(I)] | 520 µM | >520 µM | >520 µM | >520 µM | 0.2 µM | 0.02 µM | 0.2 µM | >520 µM | >3.18 | > 520 µM | – | – | – | – | – | activity toward Gram-negative strains (in words) (Gram-negative strains): completely inactive |
| CC[P+](CC)(CC)[Au-][S]CCO [Compound 21, (2-Mercaptoethanolato)(triethylphosphine) Gold(I)] | 10 µM | 41 µM | 5 µM and 10 µM | 20 µM | 0.03 µM | 0.2 µM and 0.3 µM | 0.6 µM | 10 µM | 1.19 | 82 µM | 41 µM | 82 µM | 20 µM | 10 µM | 0.03 µM | fold enhancement of activity over auranofin, P. aeruginosa (P. aeruginosa NCTC 13437; vs auranofin): 9; fold enhancement of activity over auranofin, E. cloacae (E. cloacae NCTC 13405): 19; fold enhancement of activity over auranofin, K. pneumoniae [1]: 19; cytotoxicity relative to auranofin (times less toxic) (A549 cells; A549 cells, vs auranofin): 1.6; fold enhancement of activity over auranofin, Gram-negative strains (Gram-negative strains; vs auranofin): 5–19 |
| CC(=O)OCC1O[C@@H]([S][Au-][P+](C)(C)C)C(OC(C)=O)[C@@H](OC(C)=O)[C@@H]1OC(C)=O (stereo partly drawn) [Compound 31, (2,3,4,6-Tetra-O-acetyl-1-thio-β-D-glucopyranosato)-(trimethylphosphine) Gold(I)] | – | 101 µM | 3.1 µM and 3 µM | 13 µM | 0.2 µM | 0.2 µM and 0.4 µM | 0.8 µM | 6 µM | 0.35 | 101 µM | 101 µM | 3.1 µM and 3 µM | 13 µM | 6 µM | 0.1 µM | fold enhancement of activity over auranofin, E. cloacae (E. cloacae NCTC 13405): 60 and 61; fold enhancement of activity over auranofin, K. pneumoniae [1]: 30; IC50 (A549 cells): 20.6 ± 3.6 µM |
| CCCC[P+](CCCC)(CCCC)[Au-][S][C@@H]1OC(COC(C)=O)[C@@H](OC(C)=O)[C@H](OC(C)=O)C1OC(C)=O (stereo partly drawn) [Compound 32, (2,3,4,6-Tetra-O-acetyl-1-thio-β-D-glucopyranosato)(tri-n-butylphosphine) Gold(I)] | 84 µM | >336 µM | >336 µM | >336 µM | 3 µM | 3 µM and 5 µM | 3 µM | >336 µM | >4.32 | > 336 µM | – | – | – | – | 3 µM | activity toward Gram-negative strains (in words) (Gram-negative strains): completely diminished the activity |
| CCCC[PH](CCCC)(CCCC)[Au][Cl] [Compound 26, (Tri-n-butylphosphine)gold Chloride] | 74 µM and 147 µM | 74 µM | >589 µM | 147 µM | 4 µM | 5 µM | 5 µM | >589 µM | >3.99 | 147 µM | 74 µM | – | 147 µM | – | 2 µM | – |
| C[PH](C)(C)[Au][S]C1OC(CO)C(O)C(O)C1O [Compound 38, (1-Thioβ-D-galatopyranosato)(trimethylphosphine) Gold(I)] | 17 µM and 9 µM | >547 µM | 4.5 µM and 4 µM | 34 µM | 0.3 µM | 0.3 µM and 0.5 µM | 0.5 µM | 9 µM | −1.88 | 17 µM | – | 4.5 µM and 4 µM | 34 µM | 9 µM | 0.3 µM | – |
| CC[P+](CC)(CC)[Au-][S][C@@H]1OC(CO)[C@@H](O)[C@H](O)C1NC(C)=O (stereo partly drawn) [Compound 12, (2-Acetamido-2-deoxy-1-thio-β-D-glucopyranosato)-(triethylphosphine) Gold(I)] | 15 µM and 29 µM | 464 µM | 116 µM | 464 µM | 0.05 µM | 0.05 µM and 0.1 µM | 0.5 µM | 7 µM and 4 µM | −0.89 | 116 µM | 464 µM | 232 µM | 464 µM | 7 µM | 0.02 µM | fold enhancement of activity over auranofin, S. aureus (S. aureus JE2 (USA300)): 2–3; fold enhancement of activity over auranofin, E. coli (E. coli ATCC 25922; vs auranofin): 2–3 |
| FC(F)(F)c1ccc(P(c2ccc(C(F)(F)F)cc2)c2ccc(C(F)(F)F)cc2)cc1.[Cl][Au] [Compound 30, (Tris(4-trifluoromethylphenyl)phosphine)gold Chloride] | >366 µM | >366 µM | >366 µM | >366 µM | 11 µM | >366 µM | – | >366 µM | >3.94 | – | – | – | – | – | – | – |
| CC[PH](CC)(CC)[Au][S]c1ccccc1 [Compound 15, (Benzenethiolato)(triethylphosphine) Gold(I)] | – | 302 µM | 75 µM | >603 µM | 0.6 µM | 0.6 µM | 1 µM | 151 µM | 2.20 | > 603 µM | 302 µM | 603 µM | – | 151 µM | 0.02 µM | – |
